Screening data as filed in PubChem BioAssay.
GPR7 antag: GPR7 receptor antagonists, primary screen, cell-based, fluorescence, single concentration. Neuropeptides B/W receptor type 1 (Homo sapiens), P48145. inhibition, % at 4.4 µM. actives 1.1% (n = 290,000). GPR7-expressing cells, fluorescence antagonist assay; in the data active means inhibition above about 16%, passing the limit was not always enough;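 further: cells stimulated with the agonist NPW; 0% = agonist with vehicle and 100% = vehicle without agonist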
Target sequence (P48145 whole entry, looked up): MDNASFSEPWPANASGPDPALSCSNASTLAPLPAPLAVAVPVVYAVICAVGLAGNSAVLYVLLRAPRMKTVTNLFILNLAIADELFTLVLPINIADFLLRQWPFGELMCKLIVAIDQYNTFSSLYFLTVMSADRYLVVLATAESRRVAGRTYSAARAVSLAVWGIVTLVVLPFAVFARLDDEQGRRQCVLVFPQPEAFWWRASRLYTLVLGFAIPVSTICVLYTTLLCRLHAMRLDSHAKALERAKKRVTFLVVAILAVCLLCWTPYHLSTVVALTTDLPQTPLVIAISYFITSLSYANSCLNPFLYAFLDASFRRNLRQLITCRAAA
EP2 mod: EP2 receptor modulators, cAMP readout, primary screen, cell-based, HTRF cAMP, PGE2 stimulation; Prostaglandin E2 receptor EP2 subtype (Homo sapiens), P43116; EP2-expressing cells, cAMP HTRF FRET, PGE2 co-stimulation; induction, % at 25 µM; actives 0.83% (n = 260,000);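 active means compounds whose cAMP rise, as percent of the full-agonist control response, exceeds 60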;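 further: rat C6 glioma line stably carrying human EP2 under a CMV promoter; the protocol text gives 20 µM as final concentration; 100% = response of wells given 1 µM PGE2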
PGE2 EP2 inh: human EP2 receptor antagonists, primary screen, TR-FRET cAMP, C6 glioma cells; Prostaglandin E2 receptor EP2 subtype (Homo sapiens), P43116; C6 glioma cells expressing human EP2; cells stimulated with saturating PGE2; inhibition, % at 25 µM; actives 0.52% (n = 260,000); AID 1422, 2008;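 active means percent inhibition above 40 after rounding to a whole number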;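 further: rat C6 glioma host cells with rolipram phosphodiesterase inhibitor present; the protocol text gives 20 µM as final concentration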
CHO parental Ca: ATP-evoked calcium signal inhibitors, parental CHO, primary screen, counter-screen for OX1R antagonist project, cell-based, fluorescence, Fluo-8 calcium dye | inhibition, % at 5.6 µM | AID 463079, 2010 | parental CHO-K1, ATP-induced calcium, Fluo-8 fluorescence | actives 0.63% (n = 330,000);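 active means inhibition above that plate's mean sample inhibition plus 3 SD, cut at about 26% in these data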;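 further: 0% = ATP-challenged DMSO wells and 100% = DMSO wells without ATP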
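test system = CHO parental line | reagent = ATP stimulus | measured by = intracellular calcium via Fluo-8 no-wash fluorescent dye | control set = ATP and no-ATP DMSO wells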
OX1R antag-1: OX1R (HCRTR1) antagonists, primary screen, fluorescence, CHO/OX1R cells, Fluo-8 calcium, orexin A. Orexin/Hypocretin receptor type 1 (Homo sapiens), O43613. Fluo-8 calcium fluorescence. inhibition, % at 5 µM. actives 0.43% (n = 330,000);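 active means inhibition above its plate's threshold, mean inhibition of all tested compounds on the plate plus 3 SD, cut at about 37% in these data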;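 further: 0% = orexin A challenge wells and 100% = SB-334867-A antagonist wells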
OX1R antag-2: antagonists of human orexin 1 receptor (OX1R); actives 1.8% (n = 330,000); OX1R-expressing cells, FRET antagonist read-out; inhibition, % at 6.6 µM; Orexin/Hypocretin receptor type 1 (Homo sapiens), O43613; in the data active means inhibition mostly above about 38%, no sharp cut-off; inactive means mostly below about 40%;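 further: 0% = agonist challenge alone and 100% = reference antagonist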
OX1R Ca confirm: OX1R (HCRTR1) antagonists, confirmation, fluorescence, CHO/OX1R cells, Fluo-8 calcium, orexin A; shares compounds with OX1R antag-1; orexin A calcium Fluo-8 fluorescence; inhibition, % at 5 µM; actives 38% (n = 1,100); AID 492963, 2010; in the data active means inhibition above about 29%;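 further: 0% = agonist challenge alone and 100% = reference antagonist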
CHO Ca counter: ATP-evoked calcium inhibition in parental CHO, counter-screen for OX1R antagonist project, cell-based, fluorescence, CHO-K1, triplicate; shares compounds with OX1R antag-1; ATP-induced calcium, Fluo-8 fluorescence; inhibition, % at 5.6 µM; actives 9.3% (n = 1,100); AID 492965, 2010;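 active means inhibition above a per-plate limit, the mean inhibition of that plate's test compounds plus 3 SD, cut at about 25% in these data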;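 further: 0% = ATP challenge with DMSO and 100% = DMSO without ATP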
An asterisk follows results filed as active. An excerpt weighted towards active compounds, which were near 3.7% of everything screened.

For CSc1cccc(NC(=O)CN(c2cc(C)ccc2C)S(C)(=O)=O)c1 the results were GPR7 antag -5, EP2 mod -22, PGE2 EP2 inh 16, CHO parental Ca 1, OX1R antag-1 26, OX1R antag-2 19, OX1R Ca confirm 2 and CHO Ca counter -15.
`Cc1c(C(=O)Nc2ccc(S(=O)(=O)N(C)C3CCN(C)CC3)cc2)oc2c(Cl)cccc12` gave CHO parental Ca 10, OX1R antag-1 43*, OX1R antag-2 7, OX1R Ca confirm 0 and CHO Ca counter 0.
For Nc1cc(=O)[nH]c(SCC(=O)Nc2cc([N+](=O)[O-])ccc2Cl)n1 the results were GPR7 antag -13, EP2 mod 27, PGE2 EP2 inh 6, CHO parental Ca -6, OX1R antag-1 -26 and OX1R antag-2 23.
For CCN1C(=O)c2cccc3c(S(=O)(=O)NCCC(=O)O)ccc1c23 the results were EP2 mod 6 and PGE2 EP2 inh 7.
Screening CC(c1cccs1)N(Cc1ccco1)C(=O)Nc1ccc(Cl)c(Cl)c1 (stereo unspecified) returned GPR7 antag -12, EP2 mod 24, PGE2 EP2 inh 8, CHO parental Ca -2, OX1R antag-1 44*, OX1R antag-2 22, OX1R Ca confirm -23 and CHO Ca counter -16.
CC1CCC/C(=N\NC(=S)Nc2ccccc2)C1 (stereo unspecified) was read as GPR7 antag -6, EP2 mod 26, PGE2 EP2 inh 6, CHO parental Ca -10, OX1R antag-1 33, OX1R antag-2 10, OX1R Ca confirm -2 and CHO Ca counter -8.
`C/C=C/C=N/NC(=O)CN(c1ccc(Br)cc1)S(=O)(=O)c1ccccc1` gave GPR7 antag -12, EP2 mod 40, PGE2 EP2 inh 1, CHO parental Ca -22, OX1R antag-1 -20 and OX1R antag-2 3.
`CNc1snc(C)c1C(=O)OCC(=O)c1ccc(Cl)cc1` gave CHO parental Ca 2, OX1R antag-1 37, OX1R antag-2 19, OX1R Ca confirm 16 and CHO Ca counter 45*.
For Nc1nc(-c2ccccc2)c(-c2ccccc2)o1 the results were GPR7 antag -8, EP2 mod -29, PGE2 EP2 inh 7, CHO parental Ca -6, OX1R antag-1 -9 and OX1R antag-2 8.
Cc1cc(N2CCN(c3ccc(F)cc3)CC2)nc(-c2ccccc2)n1 was read as GPR7 antag -7, EP2 mod 18, PGE2 EP2 inh 11, CHO parental Ca -41, OX1R antag-1 37, OX1R antag-2 53, OX1R Ca confirm -21 and CHO Ca counter -12.
For C/C(=N\Nc1nc(-c2ccccc2)cs1)c1cccs1 the results were GPR7 antag -3, EP2 mod 18, PGE2 EP2 inh 8, CHO parental Ca -16, OX1R antag-1 -9 and OX1R antag-2 8.
`O=C(Nc1ccc(F)cc1)N1CCCC(c2nc(-c3ccncc3)n[nH]2)C1` (stereo unspecified) gave EP2 mod -38.
`Cc1ccc2c(c1)nnn2C1CCN(S(=O)(=O)c2cccc(S(=O)(=O)N(C)C)c2)CC1` gave GPR7 antag -2, EP2 mod -12, PGE2 EP2 inh 12, CHO parental Ca 22, OX1R antag-1 35, OX1R antag-2 35, OX1R Ca confirm 38* and CHO Ca counter 25*.
C=CCC[C@@H](Cc1ccc(F)cc1)C(=O)OC[C@@H]1CCCN1C(=O)[C@H](CC=C)CC(=O)N[C@H](CO)Cc1ccccc1 was read as CHO parental Ca -6, OX1R antag-1 65*, OX1R antag-2 24, OX1R Ca confirm 14 and CHO Ca counter -14.
`COc1ccc(CNC(=O)C2CCN(c3nnc(N4CCCC4=O)s3)CC2)cc1` gave GPR7 antag -5, CHO parental Ca -7, OX1R antag-1 -15 and OX1R antag-2 8.
COc1cc(-c2c(C(C)=O)c(C)nc3c2C(=O)c2ccccc2-3)cc(OC)c1OC was read as GPR7 antag -2.
Screening O=C(c1ccccc1Br)N1CCN(c2ncccn2)CC1 returned GPR7 antag 5.
Screening COc1ccc(/C=C/C(=O)c2ccccc2)c(OC)c1 returned GPR7 antag -4, EP2 mod -29, PGE2 EP2 inh 6, CHO parental Ca -11, OX1R antag-1 -15 and OX1R antag-2 14.
For O=C1CC(/C=C/c2ccccc2)=Nc2ccccc2N1 the results were GPR7 antag 16, EP2 mod -47, PGE2 EP2 inh 4, CHO parental Ca -16, OX1R antag-1 -24 and OX1R antag-2 33.
Cc1cc(C(C)(C)C)oc1C(=O)N(CC(=O)NC1CCCC1)c1cccc(C(F)(F)F)c1 was read as GPR7 antag 20, EP2 mod 28, PGE2 EP2 inh 5, CHO parental Ca -8, OX1R antag-1 56*, OX1R antag-2 30, OX1R Ca confirm 14 and CHO Ca counter -3.
Screening COc1ccc2c(COC(=O)c3cccc(S(=O)(=O)NCC(C)C)c3)cc(=O)oc2c1 returned GPR7 antag 9, CHO parental Ca 15, OX1R antag-1 46*, OX1R antag-2 34, OX1R Ca confirm 42* and CHO Ca counter 5.
For O=C(Cn1ncc(Cl)c(Cl)c1=O)c1ccc(Cl)cc1 the results were GPR7 antag 8, EP2 mod 9, CHO parental Ca 13, OX1R antag-1 22, OX1R antag-2 14, OX1R Ca confirm 43* and CHO Ca counter 31*.
